Source: PubChem BioAssay AID588484 (The Scripps Research Institute Molecular Screening Center, 2011)
The source made the active and inactive calls.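 Rule for the calls: active = IC50 of 1 µM or lower against any of the four tested PAD enzyme isoforms; inactive = the rest, IC50 above 1 µM everywhere.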

Experiments:
Test in all cases: PAD1-4 inhibitor IC50 determination, late-stage follow-up, selectivity assay for PAD4 inhibitor project, biochemical, colorimetric, BAEE substrate, recombinant PAD1-4 (AID 588484)
[1] = biological target: Protein-arginine deiminase type-3 (Homo sapiens) (UniProt Q9ULW8); details: recombinant PAD1-4, BAEE citrullination, colorimetric absorbance; PAD3
Procedure, shortened: (§1)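 System: recombinant PAD2, PAD3 or PAD4 enzyme, each assayed separately. Amount: PAD2/PAD3 0.5 µM, PAD4 0.2 µM. Medium: Tris pH 7.6, CaCl2, DTT. Also added: 10 mM BAEE substrate. Schedule: 15 min pre-incubation (37 °C), 15 min reaction. Detection: citrulline absorbance, 540 nm. Repeats: duplicate measurements at each compound concentration.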

[2] = biological target: Protein-arginine deiminase type-1 (Homo sapiens) (UniProt Q9ULC6); details: recombinant PAD1-4, BAEE citrullination, colorimetric absorbance; PAD1
Procedure, shortened: as §1

[3] = biological target: Protein-arginine deiminase type-4 (Homo sapiens) (UniProt Q9UM07); details: recombinant PAD1-4, BAEE citrullination, colorimetric absorbance; PAD4
Procedure, shortened: as §1

[4] = biological target: Protein-arginine deiminase type-2 (Homo sapiens) (UniProt Q9Y2J8); details: recombinant PAD1-4, BAEE citrullination, colorimetric absorbance; PAD2
Procedure, shortened: as §1

Measured: IC50

Sequence of Protein-arginine deiminase type-2 (Homo sapiens) (Q9Y2J8 whole entry, looked up): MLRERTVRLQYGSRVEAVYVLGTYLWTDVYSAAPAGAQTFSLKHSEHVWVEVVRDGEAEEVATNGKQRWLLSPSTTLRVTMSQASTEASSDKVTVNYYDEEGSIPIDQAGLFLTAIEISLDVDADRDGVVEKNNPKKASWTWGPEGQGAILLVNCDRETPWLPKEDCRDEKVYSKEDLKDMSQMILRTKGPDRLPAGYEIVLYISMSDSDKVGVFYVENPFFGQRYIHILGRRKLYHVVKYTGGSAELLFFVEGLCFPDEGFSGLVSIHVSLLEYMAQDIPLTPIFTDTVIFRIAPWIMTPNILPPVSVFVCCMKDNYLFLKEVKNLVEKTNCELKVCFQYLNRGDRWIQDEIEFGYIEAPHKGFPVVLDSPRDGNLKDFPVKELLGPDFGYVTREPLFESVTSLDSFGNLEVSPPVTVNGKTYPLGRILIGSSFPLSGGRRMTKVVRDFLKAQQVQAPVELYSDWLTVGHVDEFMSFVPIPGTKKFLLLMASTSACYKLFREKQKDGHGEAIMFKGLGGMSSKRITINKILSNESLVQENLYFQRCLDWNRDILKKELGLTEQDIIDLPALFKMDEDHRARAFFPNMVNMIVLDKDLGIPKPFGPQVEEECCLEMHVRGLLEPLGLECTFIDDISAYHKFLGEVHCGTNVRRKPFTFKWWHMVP
Sequence of Protein-arginine deiminase type-1 (Homo sapiens) (Q9ULC6 whole entry, looked up): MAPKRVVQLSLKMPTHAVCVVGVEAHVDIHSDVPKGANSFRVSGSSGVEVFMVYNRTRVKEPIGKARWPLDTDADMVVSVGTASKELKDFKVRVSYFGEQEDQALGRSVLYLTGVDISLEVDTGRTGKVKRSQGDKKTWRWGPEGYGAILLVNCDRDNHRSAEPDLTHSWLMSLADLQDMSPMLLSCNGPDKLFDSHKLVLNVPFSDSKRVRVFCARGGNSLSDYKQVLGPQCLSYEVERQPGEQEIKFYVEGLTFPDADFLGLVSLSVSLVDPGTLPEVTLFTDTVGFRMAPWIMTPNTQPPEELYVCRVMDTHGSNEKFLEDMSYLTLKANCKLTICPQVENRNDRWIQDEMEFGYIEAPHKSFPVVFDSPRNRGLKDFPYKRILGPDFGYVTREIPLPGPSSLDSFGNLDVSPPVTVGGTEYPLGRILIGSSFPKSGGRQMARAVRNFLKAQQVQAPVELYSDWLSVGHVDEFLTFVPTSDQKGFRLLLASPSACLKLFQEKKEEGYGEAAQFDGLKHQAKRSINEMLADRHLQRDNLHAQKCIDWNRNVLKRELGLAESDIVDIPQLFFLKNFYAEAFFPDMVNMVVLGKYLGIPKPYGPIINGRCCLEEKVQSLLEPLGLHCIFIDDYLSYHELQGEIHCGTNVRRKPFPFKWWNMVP
Sequence of Protein-arginine deiminase type-3 (Homo sapiens) (Q9ULW8 whole entry, looked up): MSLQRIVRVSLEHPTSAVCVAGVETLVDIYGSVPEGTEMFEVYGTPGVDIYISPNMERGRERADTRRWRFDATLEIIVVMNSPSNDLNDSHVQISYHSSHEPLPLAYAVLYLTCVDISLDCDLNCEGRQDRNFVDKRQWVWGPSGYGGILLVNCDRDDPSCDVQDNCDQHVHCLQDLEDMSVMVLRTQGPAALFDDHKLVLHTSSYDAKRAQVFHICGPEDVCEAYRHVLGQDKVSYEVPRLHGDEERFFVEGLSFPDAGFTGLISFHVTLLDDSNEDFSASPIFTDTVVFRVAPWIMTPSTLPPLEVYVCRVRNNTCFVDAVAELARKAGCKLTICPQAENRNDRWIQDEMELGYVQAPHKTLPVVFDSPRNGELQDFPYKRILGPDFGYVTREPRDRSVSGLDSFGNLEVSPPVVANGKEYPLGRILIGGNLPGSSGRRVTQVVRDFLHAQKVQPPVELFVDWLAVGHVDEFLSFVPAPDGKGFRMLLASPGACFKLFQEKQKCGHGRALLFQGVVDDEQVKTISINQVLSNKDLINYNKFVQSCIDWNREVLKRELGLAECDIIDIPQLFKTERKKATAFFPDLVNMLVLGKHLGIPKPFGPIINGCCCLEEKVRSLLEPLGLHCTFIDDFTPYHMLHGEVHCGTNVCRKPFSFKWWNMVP
Sequence of Protein-arginine deiminase type-4 (Homo sapiens) (Q9UM07 whole entry, looked up): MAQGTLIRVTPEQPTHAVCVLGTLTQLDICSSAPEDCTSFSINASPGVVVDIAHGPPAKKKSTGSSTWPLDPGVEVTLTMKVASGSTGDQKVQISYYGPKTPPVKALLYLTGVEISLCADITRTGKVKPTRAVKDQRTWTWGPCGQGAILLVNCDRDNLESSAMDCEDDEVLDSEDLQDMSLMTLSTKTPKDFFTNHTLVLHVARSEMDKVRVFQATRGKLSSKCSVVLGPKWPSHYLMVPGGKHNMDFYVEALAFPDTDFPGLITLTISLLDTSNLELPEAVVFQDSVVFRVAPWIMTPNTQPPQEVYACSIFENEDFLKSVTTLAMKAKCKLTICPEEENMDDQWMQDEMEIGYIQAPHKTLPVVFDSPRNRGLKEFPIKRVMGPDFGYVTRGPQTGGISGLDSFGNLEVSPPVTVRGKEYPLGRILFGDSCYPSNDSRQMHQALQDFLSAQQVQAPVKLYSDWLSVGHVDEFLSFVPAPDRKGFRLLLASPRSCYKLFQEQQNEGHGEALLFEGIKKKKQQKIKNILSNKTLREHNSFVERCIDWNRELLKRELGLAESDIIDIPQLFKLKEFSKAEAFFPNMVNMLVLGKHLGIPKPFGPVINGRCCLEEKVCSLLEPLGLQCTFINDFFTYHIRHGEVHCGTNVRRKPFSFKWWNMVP

COC1=C(Br)C(=O)c2ncccc2C1=O
inactive: all assays above
